From PubChem BioAssay
APP 5'UTR act: activators of APP 5'UTR luciferase reporter, primary screen, SH-SY5Y cells; SH-SY5Y APP 5'UTR luciferase reporter, luminescence; zero percent = DMSO vehicle wells; activation, % at 2 µM; 190,000 compounds, 1% hits; AID 1276, 2008;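 active = activation above a set limit, based on mean plus 3 SD of controls, cut at about 140% in these data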
NF-kB expr up: activators of NF-kB expression in neurons, primary screen, cell-based, HTS; human neuronal cells, NF-kB reporter expression; active compounds read high; fold change at 12.5 µM; 190,000 compounds, 1.6% hits; AID 1239, 2008; in the data active = fold change above about 3.3
STAT1 act-1: STAT1 signaling activators, primary screen, cell-based, HTS, luciferase reporter. NIH 3T3 STAT1-luciferase reporter, IFN-gamma, luminescence; 100% = IFN-gamma alone, no compound. activation (% of control), % at 5.5 µM. 200,000 compounds, 2.6% hits. AID 932, 2007;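 active = activation above the screen-wide mean activation plus 3 SD, cut at about 130% in these data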;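 note: raw ratio to IFN-gamma control signal so 100% means no change and 0% no light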
STAT3 blocker: IL-6 driven STAT3 reporter inhibitors, primary screen, U3A cells, luciferase, luminescence, MLSCN library; IL-6 STAT3-luciferase reporter; host cell line lacks STAT1; inhibition, % at 5.5 µM; 190,000 compounds, 0.89% hits; AID 862, 2007;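 active = inhibition above the mean inhibition across all screened compounds plus 3 SD, cut at about 44% in these data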;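 note: 0% = DMSO only wells and 100% = 100 µM nifuroxazide control wells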
STAT3 act-1: IL-6 driven STAT3 reporter potentiators, primary screen, U3A cells, luciferase, luminescence, MLSCN library; IL-6 STAT3-luciferase reporter; 100% = signal with IL-6 EC80 alone; activation (% of control), % at 5.6 µM; 190,000 compounds, 0.91% hits;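 active = activation above the screen-wide mean of compound activation plus 3 SD, cut at about 130% in these data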;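 note: 0% = background luminescence of wells with medium and substrate only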
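Test system: STAT3-luciferase reporter U3A cells; Detection: reporter luminescence signal; Times: 1 h compound pre-exposure, 6 h IL-6 stimulation, 37 °C; Benchmarks: IL-6-only high control; Also added: IL-6 stimulus at 33 ng/mL final.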
STAT1 blocker: STAT1 signaling inhibitors, primary screen, cell-based, HTS, luciferase reporter; inhibition, % at 5.5 µM; AID 920, 2007; NIH 3T3 STAT1-luciferase reporter, IFN-gamma, luminescence; 200,000 compounds, 0.35% hits;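 active = inhibition above a set limit, the mean inhibition across all tested compounds plus 3 SD, cut at about 34% in these data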;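 note: 0% = IFN-gamma with DMSO and 100% = IFN-gamma with 300 µM nifuroxazide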
STAT3 act-2: STAT3 reporter potentiators, retest of hits, confirmation, U3A cells, luciferase, luminescence; shares compounds with STAT3 act-1; IL-6 potentiation; U3A cells lack STAT1; 100 means same as IL-6 alone; potentiation (% of control), % at 5.7 µM; 1,200 compounds, 64% hits;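 active = percent activation of the STAT3 luciferase reporter above a set limit taken from the earlier primary screen, cut at about 130% in these data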;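 note: 0% = background signal of medium plus substrate and 100% = median of IL-6 with DMSO wells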
NFkB act STAT3ct: NF-kB reporter activators in human cells, counter-screen for STAT3 activator project; shares compounds with STAT3 act-1; NF-kappaB reporter activation; activation (% of control), % at 5.7 µM; 1,200 compounds, 11% hits; AID 1309, 2008; in the data active = activation above about 120%;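 note: reporter induced by TNF-alpha stimulation; 100% = median of stimulated DMSO wells and 0% = no signal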
STAT1 act-2: STAT1 reporter activators, IFN-gamma induced, counter-screen for STAT3 activator project, cell-based, NIH 3T3, luciferase luminescence. AID 1318, 2008. NIH 3T3 STAT1-luciferase reporter. activation (% of control), % at 5.7 µM. shares compounds with STAT3 act-1. 1,200 compounds, 13% hits;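 active = activation above the solvent-only control well mean plus 3 SD, set per screening run, cut at about 120% in these data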;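 note: 100% = IFN-gamma with DMSO median signal so 100% means no change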
Numbers without * were called inactive; · = no result shown. The list is not random: actives were taken first. Their share in the collection is about 5.1%.

SMILES | APP 5'UTR act | NF-kB expr up | STAT1 act-1 | STAT3 blocker | STAT3 act-1 | STAT1 blocker | STAT3 act-2 | NFkB act STAT3ct | STAT1 act-2
Fc1ccc(NC(=S)Nc2ccccc2N2CCOCC2)cc1Cl | 17.1 | 1.06 | 89.8 | 6.6 | 100.2 | 9.6 | · | · | ·
Cc1nnc(NC(=O)c2ccccc2Oc2ccccc2)s1 | 0.3 | 0.94 | 97.5 | -4.8 | 108.5 | 2.5 | · | · | ·
COC(c1ccccc1)c1nnc(CCC(=O)N(C)CCCC2CCCC2)o1 (stereo not drawn) | 9.1 | 1.82 | 116.8 | -1.6 | 106.0 | -19.6 | · | · | ·
[O-]/C(=C(\C(=S)Nc1cccc2ccccc12)[n+]1ccccc1)c1cccs1 | 9.8 | 0.79 | 99.2 | -34.1 | 143.1* | -1.0 | 136.3* | 105.7 | 91.8
Cc1ncoc1C(=O)N1CCc2c([nH]c3ccccc23)C1C1CCCCC1 (stereo not drawn) | 33.7 | 1.56 | 110.8 | -29.3 | 139.7* | -12.8 | 128.4 | 106.2 | 109.6
Cc1cccc(OCC(=O)Nc2ccc3c(c2)OCO3)c1C | 25.6 | 1.22 | 100.4 | 12.7 | 92.4 | -0.5 | · | · | ·
COC(=O)/C=C/c1ccsc1NC(C)=O | -8.6 | 1.03 | 106.8 | 2.0 | 102.3 | -7.8 | · | · | ·
O=C(/C(=C(\[O-])c1ccccc1)[n+]1ccc2ccccc2c1)c1ccccc1 | 18.5 | 0.97 | 103.4 | -44.2 | 137.5* | -3.8 | 150.8* | 112.0 | 109.0
Cc1c(CCO)c(=O)[nH]n1C(=O)c1ccc(F)cc1 | 37.0 | 1.57 | 99.0 | 4.9 | 105.7 | 1.1 | · | · | ·
C/C(=N/OCO/N=C(\C)c1ccccc1)c1ccccc1 | 2.2 | 1.1 | 99.3 | -7.2 | 105.7 | 0.7 | · | · | ·
CCOC(=O)c1sc(-c2ccccc2)cc1NC(=O)Nc1ccc([N+](=O)[O-])cc1 | 14.1 | 1.06 | 98.7 | 14.1 | 89.8 | 1.4 | · | · | ·
C[n+]1c2n(c3ccccc31)N=C(c1ccccc1)CS2 | 2.4 | 0.98 | 72.2 | -28.4 | 139.9* | 29.8 | 149.2* | 106.4 | 78.8
COc1cc(OC)c2c(O)c3c(c(-c4c5c(c(O)c6c(OC)cc(OC)cc46)CO[C@@H](C)[C@H]5O)c2c1)[C@H](O)[C@H](C)OC3 | 2.5 | 1.07 | 96.2 | · | · | 2.9 | · | · | ·
O=C(NCc1ccccn1)C1CN(S(=O)(=O)c2ccccc2)CCN1S(=O)(=O)c1ccccc1 (stereo not drawn) | -1.2 | 1.12 | 96.5 | 11.5 | 93.8 | 2.4 | · | · | ·
COc1ccc(-c2nc3cc(NC(=O)c4ccc5c(c4)OCO5)ccc3o2)cc1 | 21.1 | 1.37 | 107.3 | 19.5 | 87.0 | -8.0 | · | · | ·
C[n+]1c2n(c3ccccc31)N=C(c1ccc(Br)cc1)CS2 | 15.7 | 2.14 | 78.2 | -35.2 | 136.4* | 23.8 | 122.2 | 95.9 | 71.5
CCCN(CCC)C(=O)Cn1c2ccccc2c2nc(=O)cc(C)n21 | -13.7 | 1.07 | 85.1 | -65.4 | 165.1* | 16.5 | 160.9* | 104.8 | 89.9
CC(C)(C)c1ccccc1NC(=O)c1c(O)c2cccc3c2n(c1=O)CC3 | 17.6 | 0.87 | 95.1 | -48.4 | 149.4* | 3.3 | 144.2* | 105.4 | 98.9
CC(=O)Nc1ccc(N/C=C(\C=O)c2nc3ccccc3o2)cc1 | -20.3 | 1.25 | 98.2 | -57.0 | 147.2* | 2.6 | 150.9* | 94.3 | 103.2
Oc1ccc(Cl)cc1-c1cc(-c2ccccc2)n[nH]1 | 35.7 | 1.78 | 110.7 | -51.8 | 147.8* | -11.9 | 142.4* | 114.4 | 125.2*
O=C(Nc1ccccc1C(=O)O)c1ccc2ccccc2n1 | 23.3 | 1.82 | 99.8 | -11.3 | 117.7 | 0.3 | · | · | ·
CCCNc1ncnc2nc[nH]c12 | 13.2 | 1.18 | 107.4 | 5.9 | 95.3 | -6.9 | · | · | ·
Cc1ccc(-c2noc(-c3cc4ccccc4oc3=O)n2)cc1 | -3.1 | 1.35 | 99.7 | 13.4 | 97.2 | 0.3 | · | · | ·
O=C(c1ccco1)c1coc2c1cc(O)c1ccccc12 | 59.5 | 1.26 | 100.5 | -65.3 | 161.2* | -2.0 | 164.1* | 104.4 | 100.7
O=C(O)C(Cc1ccccc1)N1C(=O)c2cccc3cccc(c23)C1=O (stereo not drawn) | 4.9 | 0.95 | 87.9 | -45.0 | 143.5* | 11.6 | 142.6* | 104.9 | 92.8
SMILES | APP 5'UTR act | NF-kB expr up | STAT1 act-1 | STAT3 blocker | STAT3 act-1 | STAT1 blocker | STAT3 act-2 | NFkB act STAT3ct | STAT1 act-2
CCCC(C)NC(=O)c1ccc(OCc2ccc(Cl)cc2)c(OC)c1 (stereo not drawn) | 11.0 | 1.51 | 107.6 | 6.5 | 96.4 | -8.5 | · | · | ·
CN(C)c1oc(-c2cccs2)nc1C#N | 13.4 | 1.26 | 102.1 | 16.2 | 88.0 | -2.3 | · | · | ·
CC12CCC(C/C1=N/NC(=O)Nc1ccccc1)C2(C)C (stereo not drawn) | 12.4 | 1.5 | 102.8 | -3.8 | 104.2 | -4.1 | · | · | ·
N#Cc1cc([N+](=O)[O-])cnc1Nc1ccccc1 | 18.2 | 1.22 | 97.8 | -2.1 | 100.9 | 2.5 | · | · | ·
COc1cc(NC(=O)c2ccccc2)c(OC)cc1Cl | 8.5 | 1.01 | 100.4 | -57.5 | 150.3* | -2.8 | 142.8* | 105.8 | 105.0
COc1cccc(-c2cc(C(F)(F)F)n3nc(N)nc3n2)c1 | -9.7 | 1.18 | 99.3 | 10.3 | 94.5 | 4.0 | · | · | ·
O=C(Nc1ccccn1)c1c(O)c2cccc3c2n(c1=O)CCC3 | 10.4 | 1.56 | 100.3 | -61.4 | 157.2* | -0.4 | 146.1* | 104.3 | 99.1
CCOC(=O)c1c2n(c3ccc(O)cc13)CCC2 | 6.5 | 1.12 | 102.1 | -71.8 | 163.5* | -2.3 | 82.3 | 103.7 | 101.9
O=C(Cc1coc2ccc3ccccc3c12)Nc1nnc(C2CC2)s1 | 12.1 | 0.91 | 85.4 | -48.1 | 152.6* | 16.2 | 147.5* | 80.8 | 93.7
O=C1c2cccc3cccc(c23)C(=O)N1CCc1ccccc1 | 99.6 | 1.68 | 122.7 | -35.9 | 147.4* | -25.7 | 192.6* | 125.0* | 128.8*
COc1ccc(C2=Nn3c(nnc3-c3ccccc3OC)SC2)cc1OC | -95.8 | 1.42 | 95.0 | -53.7 | 149.9* | 5.5 | 126.7 | 128.4* | 94.3
CC(C)C(=O)N1CCN(c2ccccc2NC(=O)c2ccc(C#N)cc2F)CC1 | 24.6 | 0.84 | 103.4 | -42.4 | 136.7* | -4.9 | 138.5* | 119.0 | 110.8
COC(=O)c1cc2c(C)nn(-c3ccccc3)c2s1 | 11.1 | 1.59 | 91.0 | -61.2 | 158.2* | 9.8 | 139.2* | 107.2 | 112.3
Cc1cccc(/C=N\NC(=O)c2csnn2)c1 | -3.1 | 1.99 | 126.8 | 0.4 | 99.9 | -29.4 | · | · | ·
